Data on two molecules can be found in ChEMBL document CHEMBL4715845, “Conjugable A adenosine receptor antagonists for the development of functionalized ligands and their use in fluorescent probes” (Eur J Med Chem, 2020).

Molecules are shown by their SMILES.

The species entered for assay [1] is Homo sapiens. Description: Selectivity ratio of Ki for displacement of [3H]R-PIA from recombinant human A1AR expressed in CHO cell membranes to Ki for displacement of [125I]AB-MEC from recombinant human A3R expressed in CHO cell membranes.
The species entered for assay [2] is Homo sapiens. Description: Selectivity ratio of Ki for displacement of [3H]R-PIA from recombinant human A1AR expressed in CHO cell membranes to Ki for displacement of [3H]CGS21680 from recombinant human A2AAR expressed in HEK293 cell membranes. (In general: Loss of bound radioactivity is the signal in a displacement assay; it reports binding, not function.)
The target in assay [3] is T1, Adenosine receptor A1 (Homo sapiens) (UniProt P30542).
T1 sequence (whole entry): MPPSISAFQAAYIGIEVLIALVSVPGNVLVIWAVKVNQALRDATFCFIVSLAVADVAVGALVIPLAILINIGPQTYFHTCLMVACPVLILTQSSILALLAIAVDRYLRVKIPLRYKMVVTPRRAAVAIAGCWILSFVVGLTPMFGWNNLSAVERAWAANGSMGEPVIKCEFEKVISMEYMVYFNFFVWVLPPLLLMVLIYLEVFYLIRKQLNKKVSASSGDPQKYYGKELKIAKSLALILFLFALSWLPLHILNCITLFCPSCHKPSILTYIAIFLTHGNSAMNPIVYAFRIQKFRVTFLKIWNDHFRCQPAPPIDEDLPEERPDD
Description: Displacement of [3H]R-PIA from recombinant human A1AR expressed in CHO cell membranes at 10 uM relative to control. In outline:
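[3H]R-PIA competition at membranes of CHO cells expressing recombinant human A1AR, with test compound at a single concentration of 10 μM. Adenosine deaminase (3 units/mL) present in the 30 min, 30 °C preincubation and during incubation. Final DMSO ≤2%. Bound radioligand collected on GF/B filters. Reported as % inhibition of specific binding.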

The species entered for assay [4] is Homo sapiens. Description: Selectivity ratio of Ki for displacement of [3H]CGS21680 from recombinant human A2AAR expressed in HEK293 cell membranes to Ki for displacement of [125I]AB-MEC from recombinant human A3R expressed in CHO cell membranes.

As usually defined, the inhibition is the share of the control response that was lost under treatment. Consider `Cn1cc2c(nc(NC(=O)Nc3ccc(CC(=O)O)cc3)n3nc(-c4ccco4)nc23)n1`, for which the Ratio Ki is above 78 in the assay listed under Homo sapiens [1], above 10 in the assay filed under Homo sapiens [2] and 7.8 in the assay listed under Homo sapiens [4]. Also, in assay [3], the inhibition was found to be 4%.
As for `Cn1cc2c(nc(NC(=O)CCCc3cn(CCCCCCNC(=O)c4ccc(-c5c6ccc(=N)c(S(=O)(=O)O)c-6oc6c(S(=O)(=O)O)c(N)ccc56)c(C(=O)O)c4)nn3)n3nc(-c4ccco4)nc23)n1`, the Ratio Ki in the assay filed under Homo sapiens [4] was determined as 2.83.
